Source: ChEMBL document CHEMBL5058577, “EUbOPEN Chemogenomics Library 2 (Multiplex)” (2022)

Tested on: U2OS
Assay: Multiplex assay against U2OS
Format: toxicity, cell-based
Conditions: human
Procedure, shortened: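 Tubulin, mitochondrial-mass and membrane-permeability phenotypes are per cents of healthy-nucleus cells. Cells were gated by CellPathfinder machine learning into Hoechst high-intensity objects or normal cells, normal cells into healthy, pyknosed or fragmented nuclei, and pyknosed cells into mitotic or apoptotic. Before that, live cells stained at seeding with Hoechst33342, BioTracker Green Microtubule Cytoskeleton Dye, MitoTracker Red and Annexin V Alexa Fluor 680 were imaged on a CQ1 microscope at 37°C and 5% CO2 after compound addition.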

[1] = 12 h, 1 µM, compound concentration 1 uM, replicate 1
[2] = 12 h, 1 µM, compound concentration 1 uM, replicate 2
[3] = 12 h, 10 µM, compound concentration 10 uM, replicate 1
[4] = 12 h, 10 µM, compound concentration 10 uM, replicate 2
[5] = 24 h, 1 µM, compound concentration 1 uM, replicate 1
[6] = 24 h, 1 µM, compound concentration 1 uM, replicate 2
[7] = 24 h, 10 µM, compound concentration 10 uM, replicate 1
[8] = 24 h, 10 µM, compound concentration 10 uM, replicate 2
[9] = 48 h, 1 µM, compound concentration 1 uM, replicate 1
[10] = 48 h, 1 µM, compound concentration 1 uM, replicate 2
[11] = 48 h, 10 µM, compound concentration 10 uM, replicate 1
[12] = 48 h, 10 µM, compound concentration 10 uM, replicate 2

Compound: NCCc1cn(S(=O)(=O)c2c(Cl)nc3sccn23)c2ccccc12.O=C(O)C(=O)O
- Population Apoptotic (%) [1]: 66%
- Population Fragmented Nuclei (%) [1]: 30%
- Population Healthy Nuclei (%) [1]: 58%
- Population Hoechst High Intensity Objects (%) [1]: 1%
- Population Membrane Permeable-Phenotype (%) [1]: 9%
- Population Mitochondria Different-Phenotype (%) [1]: 6%
- Population Mitotic Cells (%) [1]: 33%
- Population Normal (%) [1]: 98%
- Population Pyknosed Nuclei (%) [1]: 10%
- Population Tubulin-Different-Phenotype (%) [1]: 6%
- Total Cell Count [1]: 280
- Population Apoptotic (%) [2]: 81%
- Population Fragmented Nuclei (%) [2]: 17%
- Population Healthy Nuclei (%) [2]: 72%
- Population Membrane Permeable-Phenotype (%) [2]: 4%
- Population Mitochondria Different-Phenotype (%) [2]: 8%
- Population Mitotic Cells (%) [2]: 18%
- Population Pyknosed Nuclei (%) [2]: 9%
- Total Cell Count [2]: 116
- Population Apoptotic (%) [3]: 71%
- Population Fragmented Nuclei (%) [3]: 26%
- Population Healthy Nuclei (%) [3]: 42%
- Population Hoechst High Intensity Objects (%) [3]: 5%
- Population Membrane Permeable-Phenotype (%) [3]: 42%
- Population Mitochondria Different-Phenotype (%) [3]: 60%
- Population Mitotic Cells (%) [3]: 28%
- Population Normal (%) [3]: 94%
- Population Pyknosed Nuclei (%) [3]: 30%
- Population Tubulin-Different-Phenotype (%) [3]: 59%
- Total Cell Count [3]: 221
- Population Apoptotic (%) [4]: 82%
- Population Fragmented Nuclei (%) [4]: 20%
- Population Healthy Nuclei (%) [4]: 53%
- Population Hoechst High Intensity Objects (%) [4]: 4%
- Population Membrane Permeable-Phenotype (%) [4]: 30%
- Population Mitochondria Different-Phenotype (%) [4]: 71%
- Population Mitotic Cells (%) [4]: 17%
- Population Normal (%) [4]: 95%
- Population Pyknosed Nuclei (%) [4]: 26%
- Population Tubulin-Different-Phenotype (%) [4]: 50%
- Total Cell Count [4]: 115
- Population Apoptotic (%) [5]: 69%
- Population Fragmented Nuclei (%) [5]: 25%
- Population Healthy Nuclei (%) [5]: 66%
- Population Hoechst High Intensity Objects (%) [5]: 1%
- Population Membrane Permeable-Phenotype (%) [5]: 6%
- Population Mitochondria Different-Phenotype (%) [5]: 5%
- Population Mitotic Cells (%) [5]: 30%
- Population Normal (%) [5]: 98%
- Population Pyknosed Nuclei (%) [5]: 8%
- Population Tubulin-Different-Phenotype (%) [5]: 3%
- Total Cell Count [5]: 326
- Population Apoptotic (%) [6]: 78%
- Population Fragmented Nuclei (%) [6]: 20%
- Population Healthy Nuclei (%) [6]: 70%
- Population Membrane Permeable-Phenotype (%) [6]: 9%
- Population Mitochondria Different-Phenotype (%) [6]: 7%
- Population Mitotic Cells (%) [6]: 21%
- Population Pyknosed Nuclei (%) [6]: 9%
- Population Tubulin-Different-Phenotype (%) [6]: 7%
- Total Cell Count [6]: 151
- Population Apoptotic (%) [7]: 83%
- Population Fragmented Nuclei (%) [7]: 29%
- Population Healthy Nuclei (%) [7]: 38%
- Population Hoechst High Intensity Objects (%) [7]: 6%
- Population Membrane Permeable-Phenotype (%) [7]: 26%
- Population Mitochondria Different-Phenotype (%) [7]: 63%
- Population Mitotic Cells (%) [7]: 16%
- Population Normal (%) [7]: 93%
- Population Pyknosed Nuclei (%) [7]: 31%
- Population Tubulin-Different-Phenotype (%) [7]: 26%
- Total Cell Count [7]: 240
- Population Apoptotic (%) [8]: 86%
- Population Fragmented Nuclei (%) [8]: 20%
- Population Healthy Nuclei (%) [8]: 46%
- Population Hoechst High Intensity Objects (%) [8]: 3%
- Population Mitochondria Different-Phenotype (%) [8]: 67%
- Population Mitotic Cells (%) [8]: 13%
- Population Normal (%) [8]: 96%
- Population Pyknosed Nuclei (%) [8]: 33%
- Population Tubulin-Different-Phenotype (%) [8]: 38%
- Total Cell Count [8]: 116
- Population Apoptotic (%) [9]: 81%
- Population Fragmented Nuclei (%) [9]: 21%
- Population Healthy Nuclei (%) [9]: 70%
- Population Hoechst High Intensity Objects (%) [9]: 1%
- Population Membrane Permeable-Phenotype (%) [9]: 5%
- Population Mitochondria Different-Phenotype (%) [9]: 4%
- Population Mitotic Cells (%) [9]: 18%
- Population Normal (%) [9]: 98%
- Population Pyknosed Nuclei (%) [9]: 8%
- Population Tubulin-Different-Phenotype (%) [9]: 2%
- Total Cell Count [9]: 454
- Population Apoptotic (%) [10]: 85%
- Population Healthy Nuclei (%) [10]: 66%
- Population Hoechst High Intensity Objects (%) [10]: 6%
- Population Membrane Permeable-Phenotype (%) [10]: 10%
- Population Mitochondria Different-Phenotype (%) [10]: 7%
- Population Mitotic Cells (%) [10]: 14%
- Population Normal (%) [10]: 93%
- Population Pyknosed Nuclei (%) [10]: 12%
- Population Tubulin-Different-Phenotype (%) [10]: 7%
- Total Cell Count [10]: 182
- Population Apoptotic (%) [11]: 92%
- Population Fragmented Nuclei (%) [11]: 37%
- Population Healthy Nuclei (%) [11]: 27%
- Population Hoechst High Intensity Objects (%) [11]: 7%
- Population Membrane Permeable-Phenotype (%) [11]: 25%
- Population Mitochondria Different-Phenotype (%) [11]: 56%
- Population Mitotic Cells (%) [11]: 7%
- Population Normal (%) [11]: 92%
- Population Pyknosed Nuclei (%) [11]: 35%
- Population Tubulin-Different-Phenotype (%) [11]: 25%
- Total Cell Count [11]: 241
- Population Fragmented Nuclei (%) [12]: 29%
- Population Healthy Nuclei (%) [12]: 34%
- Population Membrane Permeable-Phenotype (%) [12]: 42%
- Population Mitochondria Different-Phenotype (%) [12]: 65%
- Population Tubulin-Different-Phenotype (%) [12]: 42%
- Total Cell Count [12]: 127
